According to ChEMBL document CHEMBL2390932, “(+)-Usnic acid enamines with remarkable cicatrizing properties” (Bioorg Med Chem, 2013):
Converted amounts (≈) assume the structure as drawn. The source made the active and inactive calls. No cut-off for these calls is given here.

What was measured:
HaCaT [1] = experiment: Cytotoxicity against human HaCaT cells after 24 hrs by neutral red dye uptake assay; assay type: cell-based; details: for IC50: Homo sapiens, HaCaT; for IC05: human, hacat
Outline: (§1)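 Cells kept in DMEM with 10% FBS at 37 °C, 5% CO2. Seeded at 20,000 cells/well, grown 24 h, then exposed 24 h to a concentration series. Neutral red (0.05%) added for 3 h at 37 °C, dye extracted with 1% acetic acid in 50% ethanol, absorbance read at 540 nm. IC50, IC05 and 95% confidence intervals derived from a downhill logistic curve fit.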

A-431 = experiment: Cytotoxicity against human A431 cells after 24 hrs by neutral red dye uptake assay; assay type: functional, cell-based; details: A-431, 24 h; outline: as §1
Hathewaya histolytica [2] = experiment: Inhibition of Clostridium histolyticum collagenase using N-[3-(2-Furyl)acryloyl]-Leu-Gly-Pro-Ala as substrate at 100 ug/ml after 15 mins by spectrophotometric analysis relative to control
Outline: (§2)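 Samples dissolved in DMSO and diluted in 50 mM Tricine buffer (0.4 M NaCl, 0.01 M CaCl2, pH 7.5). Clostridium histolyticum collagenase and sample preincubated 5 min at 25 °C, then incubated 15 min. FALGPA substrate, prepared at 2 mM in the same buffer, was then added. Inhibition given as % with S.E.M.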

[3] = molecular target: T1, Neutrophil elastase (Homo sapiens) (UniProt P08246); experiment: Inhibition of human neutrophil elastase assessed as N-methoxysuccinyl-Ala-Ala-Pro-Val p-nitroanilide conversion to p-nitroaniline at 100 ug/ml after 1 hr by spectrophotometric analysis relative to control
T1 sequence (whole entry): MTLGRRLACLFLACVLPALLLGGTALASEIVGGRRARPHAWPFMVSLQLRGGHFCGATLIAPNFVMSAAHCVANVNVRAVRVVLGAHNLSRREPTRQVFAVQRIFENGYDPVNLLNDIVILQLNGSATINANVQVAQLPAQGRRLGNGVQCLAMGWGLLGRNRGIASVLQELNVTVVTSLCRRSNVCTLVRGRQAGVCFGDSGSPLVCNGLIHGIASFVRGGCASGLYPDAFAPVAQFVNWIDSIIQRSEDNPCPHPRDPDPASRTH
Outline: (§3)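 Sample and human neutrophil elastase (17 mU/ml) mixed in 0.1 M Tris–HCl, pH 7.5, and held 5 min at 25 °C. MeOSuc-Ala-Ala-Pro-Val p-nitroanilide was added and the mixture incubated 1 h at 37 °C. Reaction stopped with soybean trypsin inhibitor (1 mg/ml); p-nitroaniline absorbance read immediately. Inhibition given as % with S.E.M.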

Bos taurus [4] = species: Bos taurus; experiment: Inhibition of bovine hyaluronidase assessed as sodium hyaluronate conversion to N-acetylglucosamine at 100 ug/ml by spectrophotometric analysis relative to control
Mus musculus [5] = experiment: Wound healing activity in Swiss albino mouse circular excision wound model assessed as wound contraction applied topically qd after 4 days relative to control; assay type: functional; parameters: concentration or dose not given beside the values
HaCaT [6] = experiment: Wound healing activity in human HaCaT cells assessed as wound closure rate at 2.5 ug/mL after 24 hrs by inverted microscopic analysis; assay type: functional, cell-based
Outline: (§4)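 Confluent HaCaT monolayers scratched with a pipette tip, washed, re-fed with medium and exposed to compound for 24 h; 20% (v/v) platelet lysate served as positive control. Cells fixed in 3.7% formaldehyde and stained with 0.1% toluidine blue. Wound width measured by inverted microscope with camera at 0 and 24 h; closure taken as the width difference. Results expressed relative to control mean (100%), two independent experiments, n = 20 each.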

HaCaT [7] = experiment: Wound healing activity in human HaCaT cells assessed as wound closure rate at 2.2 ug/mL after 24 hrs by inverted microscopic analysis; assay type: functional, cell-based; outline: as §4
HaCaT [8] = experiment: Wound healing activity in human HaCaT cells assessed as wound closure rate at 2 ug/mL after 24 hrs by inverted microscopic analysis; assay type: functional, cell-based; outline: as §4
Mus musculus [9] = experiment: Wound healing activity in Swiss albino mouse circular excision wound model assessed as wound contraction applied topically qd after 6 days (reference value: 3.41%); assay type: functional
Mus musculus [10] = experiment: Wound healing activity in Swiss albino mouse circular excision wound model assessed as wound contraction applied topically qd after 10 days (reference value: 6.29%); assay type: functional
Mus musculus [11] = experiment: Wound healing activity in Swiss albino mouse circular excision wound model assessed as hydroxyproline content in skin applied topically qd after 7 days by spectrophotometric analysis; assay type: functional
Outline: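 Skin from ointment-treated mouse wounds (7 days) dried at 60–70 °C to constant weight, then hydrolyzed in 6 N HCl for 3 h at 130 °C. Hydrolysate neutralized to pH 7, oxidized with chloramine T and reacted with Ehrlich reagent at 60 °C. Read at 557 nm and reported as mg/g with S.E.M.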

Mus musculus [12] = experiment: Wound healing activity in Swiss albino mouse circular excision wound model assessed as wound contraction applied topically qd after 8 days (reference value: 2.18%); assay type: functional
Mus musculus [13] = experiment: Wound healing activity in Swiss albino mouse circular excision wound model assessed as wound contraction applied topically qd measured on the same day relative to control; assay type: functional; parameters: concentration or dose not given beside the values
HaCaT [14] = experiment: Wound healing activity in human HaCaT cells assessed as wound closure rate at 5 uM after 24 hrs by inverted microscopic analysis; assay type: functional, cell-based; outline: as §4
[15] = molecular target: T1, Neutrophil elastase (Homo sapiens); experiment: Inhibition of human neutrophil elastase assessed as N-methoxysuccinyl-Ala-Ala-Pro-Val p-nitroanilide conversion to p-nitroaniline at 50 ug/ml after 1 hr by spectrophotometric analysis relative to control; outline: as §3
Rattus norvegicus = experiment: Wound healing activity in Sprague-Dawley rat linear incision wound model assessed as tensile strength of wound applied topically qd for 9 days measured on day 10 by tensiometer (reference value: 10.6%); assay type: functional
HaCaT [16] = experiment: Wound healing activity in human HaCaT cells assessed as wound closure rate at 2.1 ug/mL after 24 hrs by inverted microscopic analysis; assay type: functional, cell-based; outline: as §4
HaCaT [17] = experiment: Wound healing activity in human HaCaT cells assessed as wound closure rate at 1.7 ug/mL after 24 hrs by inverted microscopic analysis; assay type: functional, cell-based; outline: as §4
Bos taurus [18] = species: Bos taurus; experiment: Inhibition of bovine hyaluronidase assessed as sodium hyaluronate conversion to N-acetylglucosamine at 50 ug/ml by spectrophotometric analysis relative to control
Mus musculus [19] = experiment: Wound healing activity in Swiss albino mouse circular excision wound model assessed as wound contraction applied topically qd after 2 days relative to control; assay type: functional; parameters: concentration or dose not given beside the values
Hathewaya histolytica [20] = experiment: Inhibition of Clostridium histolyticum collagenase using N-[3-(2-Furyl)acryloyl]-Leu-Gly-Pro-Ala as substrate at 50 ug/ml after 15 mins by spectrophotometric analysis relative to control; outline: as §2

Row | SMILES | IC50 (HaCaT [1]) [µg/mL] | IC05 (HaCaT [1]) [µg/mL] | inhibition (Hathewaya histolytica [2]) [%] | inhibition [3] [%] | inhibition (Bos taurus [4]) [%] | Activity (Mus musculus [5]) [%] | Activity (HaCaT [6]) | Activity (HaCaT [7]) | Activity (HaCaT [8]) | Activity (Mus musculus [9]) [%] | Activity (Mus musculus [10]) [%] | Activity (Mus musculus [11]) [mg/g] | Activity (Mus musculus [12]) [%] | Activity (Mus musculus [13]) [%] | Activity (HaCaT [14]) | inhibition [15] [%] | Activity (Rattus norvegicus) [%] | Activity (HaCaT [16]) | Activity (HaCaT [17]) | inhibition (Bos taurus [18]) [%] | also measured
1 | CC(=O)c1c(O)c(C)c(O)c2c1OC1=CC(=O)/C(=C(/C)NCCc3c[nH]c4ccccc34)C(=O)[C@@]12C | 5.3 (≈ 10.9 µM) | 2.5 |  |  |  |  |  |  |  |  |  |  |  |  |  |  |  |  |  |  | IC50 (A-431): 29 µg/mL (≈ 59.6 µM)
2 | CC(=O)c1c(O)c(C)c(O)c2c1OC1=CC(=O)/C(=C(/C)NCC(=O)O)C(=O)[C@@]12C | 5.8 (≈ 14.5 µM) | 0.2 |  |  |  |  |  |  |  |  |  |  |  |  |  |  |  |  |  |  | IC50 (A-431): 4.1 µg/mL (≈ 10.2 µM)
3 | O=C(O[C@@H]1Cc2c(O)cc(O)cc2O[C@@H]1c1cc(O)c(O)c(O)c1)c1cc(O)c(O)c(O)c1 |  |  | 41.2 | 88.2 |  |  |  |  |  |  |  |  |  |  |  |  |  |  |  |  | 
4 | CC(=O)c1c(O)c(C)c(O)c2c1OC1=CC(=O)/C(=C(/C)N[C@@H](CCCNC(=N)N)C(=O)O)C(=O)[C@@]12C | 163 (≈ 326 µM) | 16 |  |  |  |  |  |  |  |  |  |  |  |  |  |  |  |  |  |  | 
5 | O=C(OC[C@H]1O[C@@H](OC(=O)c2cc(O)c(O)c(OC(=O)c3cc(O)c(O)c(O)c3)c2)[C@H](OC(=O)c2cc(O)c(O)c(OC(=O)c3cc(O)c(O)c(O)c3)c2)[C@@H](OC(=O)c2cc(O)c(O)c(OC(=O)c3cc(O)c(O)c(O)c3)c2)[C@@H]1OC(=O)c1cc(O)c(O)c(OC(=O)c2cc(O)c(O)c(O)c2)c1)c1cc(O)c(O)c(OC(=O)c2cc(O)c(O)c(O)c2)c1 |  |  |  |  | 76.3 |  |  |  |  |  |  |  |  |  |  |  |  |  |  |  | 
6 | CC(=O)c1c(O)c(C)c(O)c2c1OC1=CC(=O)/C(=C(/C)NCCS)C(=O)[C@@]12C | 155 (≈ 384 µM) | 43 | 27.3 | 20.4 | 15.6 | 13.74 | Active | Active | Active | 10.25 | 1.39 | 39.8 | 4.42 | 19.46 | Active | 15.3 | 35.2 | Active | Active | 10.2 | Activity (Mus musculus [19]): 16.41%; inhibition (Hathewaya histolytica [20]): 19.5%
7 | CC(=O)c1c(O)c(C)c(O)c2c1OC1=CC(=O)/C(=C(/C)NCCCC(=O)O)C(=O)[C@@]12C | 150 (≈ 349 µM) | 67 | 49.2 | 30.3 | 39.4 | 12.81 | Active | Active | Active | 9.01 | 0.66 | 43 | 3.84 | 19.7 | Active | 25.1 | 47.6 | Active | Active | 25.8 | Activity (Mus musculus [19]): 16.03%; inhibition (Hathewaya histolytica [20]): 21.4%
8 | CC(=O)c1c(O)c(C)c(O)c2c1OC1=CC(=O)/C(=C(/C)NCCS(=O)(=O)O)C(=O)[C@@]12C | 47 (≈ 104 µM) |  |  |  |  | 14.52 | Active | Active | Active | 11.42 | 2.29 | 30.8 | 5.04 | 19.33 | Active |  | 29.3 | Active | Active |  | Activity (Mus musculus [19]): 17.74%
9 | CC(=O)c1c(O)c(C)c(O)c2c1OC1=CC(=O)/C(=C(/C)N)C(=O)[C@@]12C |  |  | 33.1 | 15.3 | 41.9 |  |  |  |  |  |  |  |  |  |  | 13.3 |  |  |  | 35.3 | inhibition (Hathewaya histolytica [20]): 20.7%
10 | CC(=O)c1c(O)c(C)c(O)c2c1OC1=CC(=O)/C(=C(/C)N[C@@H](Cc3c[nH]cn3)C(=O)O)C(=O)[C@@]12C | 36 (≈ 74.8 µM) | 1.7 |  |  |  |  |  |  |  |  |  |  |  |  |  |  |  |  |  |  | 
11 | CC(=O)c1c(O)c(C)c(O)c2c1OC1=CC(=O)/C(=C(/C)N[C@@H](Cc3ccc(O)cc3)C(=O)O)C(=O)[C@@]12C | 13 (≈ 25.6 µM) | 1.3 |  |  |  |  | Active | Active | Active |  |  |  |  |  | Active |  |  | Active | Active |  | IC50 (A-431): 36 µg/mL (≈ 70.9 µM)
12 | CC(=O)c1c(O)c(C)c(O)c2c1OC1=CC(=O)/C(=C(/C)NCCSSCCN/C(C)=C3\C(=O)C=C4Oc5c(C(C)=O)c(O)c(C)c(O)c5[C@@]4(C)C3=O)C(=O)[C@@]12C |  |  | 29.3 | 30.1 | 18.3 | 15.92 |  |  |  | 12.48 | 2.96 | 20.4 | 6.48 | 19.25 |  | 21.3 | 15.91 |  |  | 10 | Activity (Mus musculus [19]): 17.95%; inhibition (Hathewaya histolytica [20]): 20.8%
